Results on one sequence are retold here after PMC8341669 (RSC Chemical Biology, 2021).

This data set is described as follows: CD spectrum / MD helical content of the peptide in the free state. In kind it is physicochemical. The settings on record: CD in H2O at 200 μM and MD simulations. The method, boiled down: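 Peptide dissolved in HPLC-grade water at 200 μM and CD spectra recorded on a spectropolarimeter. Free peptide in solution MD: steepest-descent minimisation, 1 ns NVT (300 K, V-rescale) and 1 ns NPT (1 bar, Parrinello–Rahman) equilibration with heavy-atom restraints stepped off, then four 200 ns NPT production runs per peptide; PME electrostatics, 10 Å van der Waals cut-off, LINCS constraints.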

In the case of RIRREEYLKAIQ [Linear], the “α-helical content in the free state” value is listed as “lower α-helical content”.
